MPTP block – inhibitors of mitochondrial permeability transition pore; isolated mouse mitochondria, Ca2+ swelling absorbance, 30 min; inhibition, % at 10 µM; 1.4% of 360,000 active;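 active means inhibition of 50% or more, scaled per plate between neutral and stimulator controls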;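 further: 0% = DMSO wells given calcium and 100% = 1 mM EGTA wells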
procasp7 counter – activates human procaspase-7, counter-screen for procaspase-3 activators | recombinant procaspase-7, Ac-DEVD-pNA absorbance 405 nm; D23A/D198A/D206A triple mutant, cannot self-cleave; scale: DMSO 0, 5 µM enzyme 100 | activation, % at 8.5 µM | 0.093% of 330,000 active | AID 463210;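 active means percent activation above the screen-wide mean plus 3 SD, cut at about 25% in these data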
Target sequence (P55210 whole entry D23A/D198A/D206A): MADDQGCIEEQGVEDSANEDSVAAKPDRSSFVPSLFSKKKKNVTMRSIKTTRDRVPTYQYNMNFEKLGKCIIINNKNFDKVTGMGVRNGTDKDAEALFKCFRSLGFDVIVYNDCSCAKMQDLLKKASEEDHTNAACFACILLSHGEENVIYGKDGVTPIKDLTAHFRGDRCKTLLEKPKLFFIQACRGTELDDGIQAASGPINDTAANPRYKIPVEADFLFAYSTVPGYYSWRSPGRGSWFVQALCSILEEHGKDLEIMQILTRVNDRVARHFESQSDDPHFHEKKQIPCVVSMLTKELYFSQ
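Detection: p-Nitroaniline absorbance at 405 nm, read at 0 and 120 min; system: Uncleavable procaspase-7 mutant enzyme; evaluation: % activation from two-timepoint absorbance difference, scaled to controls; times: 1 h enzyme–compound preincubation and 2 h substrate reaction, both 25 °C; buffer or medium: Zinc-free HEPES pH 7.4 with 300 mM NaCl, 0.01% Triton X-100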
GRIN3A LBD mod – modulators (binders) of human NR3A ligand-binding domain. AID 1259313. Tm shift relative to glycine control, % at 25 µM. 2.5% of 340,000 active. NR3A LBD differential scanning fluorimetry, Tm shift; 0% = protein alone, 100% = glycine-bound protein;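 active means melting temperature shift of at least 10% of the positive control shift, at one fixed dose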
aDG glyco act – alpha-DG glycosylation activation; Pro5-aDG cells, alpha-DG glycosylation AlphaScreen (IIH6); 0% Pro5, 100% B10-LARGE cell signal; activation, % at 10 µM; 0.22% of 360,000 active; AID 624168;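 active means activation of at least 8% versus controls, or a plate z-score of at least 8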;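 further: Pro5 are CHO cells carrying HIG-tagged alpha-DG that lacks glycosylation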
proCasp3 act – activators of human procaspase-3. P42574. recombinant procaspase-3 D3A, Ac-DEVD-pNA absorbance 405 nm. activation, % at 8.5 µM. 0.11% of 330,000 active;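 active means activation above the mean of all tested compounds plus 3 SD, cut at about 21% in these data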;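 further: 0% = DMSO alone and 100% = DMSO wells spiked with extra 5 µM PC-3 D3A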
Target sequence (P42574 whole entry D9A/D28A/D175A): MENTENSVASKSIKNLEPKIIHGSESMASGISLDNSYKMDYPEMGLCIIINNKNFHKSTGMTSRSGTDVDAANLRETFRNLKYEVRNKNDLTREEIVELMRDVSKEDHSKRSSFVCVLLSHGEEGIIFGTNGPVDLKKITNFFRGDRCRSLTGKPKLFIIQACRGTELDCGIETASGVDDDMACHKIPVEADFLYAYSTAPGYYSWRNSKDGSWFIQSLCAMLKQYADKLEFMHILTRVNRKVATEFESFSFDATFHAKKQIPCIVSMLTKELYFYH
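Assay system – Procaspase-3 D3A mutant, all three cleavage aspartates alanine · Controls – DMSO-only low control, 5 µM PC-3 D3A high control · Schedule – 1 h compound preincubation, 2 h substrate hydrolysis at 25 °C · Signal – 405 nm absorbance of p-nitroaniline, reads at 0 and 120 min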
procasp7 triplic – counter-screen: procaspase-7 (human) activation in triplicate | AID 488941 | recombinant procaspase-7, Ac-DEVD-pNA absorbance; asp23/198/206-to-Ala mutant, cannot self-cleave | activation, % at 8.5 µM | 210 tested, under 10 active | shares compounds with proCasp3 act;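 active means mean activation above a set limit taken from an earlier procaspase-7 screen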;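 further: 0% = DMSO wells and 100% = DMSO plus 5 µM procaspase-7 enzyme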
procasp3 conf – procaspase-3 (human) activation, confirmed. activation, % at 8.5 µM. 10% of 210 active. AID 488954. recombinant PC-3 D3A, Ac-DEVD-pNA absorbance 405 nm; 100% is higher-enzyme control. shares compounds with proCasp3 act;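 active means mean activation above a set limit carried over from the earlier primary screen, cut at about 22% in these data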
PC3 D3A act – activates human procaspase-3, dual activator counter-screen | 290 tested, under 10 active | activation, % at 8.5 µM | shares compounds with procasp7 counter | recombinant PC-3 D3A, Ac-DEVD-pNA absorbance 405 nm; aspartates 9, 28, 175 changed to alanine; 100% = enzyme control;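 active means mean percent activation across triplicates above a set limit taken from the earlier primary procaspase-3 screen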;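 further: 0% = DMSO wells and 100% = DMSO wells with 5 µM added PC-3 D3A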
PC7 dual conf – activates human procaspase-7, confirming dual procaspase activators; shares compounds with procasp7 counter; recombinant procaspase-7, Ac-DEVD-pNA absorbance 405 nm; D23A/D198A/D206A mutant that cannot self-cleave; activation, % at 8.5 µM; 290 tested, under 10 active; AID 493115;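 active means mean activation above a set limit carried over from the earlier primary screen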;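 further: 0% = DMSO only and 100% = DMSO with added 5 µM PC-7 enzyme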
MPTP counter – membrane potential counter-screen of mitochondrial pore inhibitors; shares compounds with MPTP block; isolated mitochondria, Rhodamine 123 fluorescence; inhibition, % at 10 µM; 78% of 5,000 active; AID 624504; in the data active means inhibition above about 22%;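 further: 0% = DMSO vehicle and 100% = positive control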
MPTP swell DR – dose response confirmation of mitochondrial permeability transition pore inhibitors; isolated mitochondria swelling, absorbance; AID 651561; IC50, µM; 58% of 780 active; shares compounds with MPTP block; in the data active means IC50 below about 20 µM
MPTP counter DR – MPTP inhibitor counter-screen activity, dose response; AID 651564; shares compounds with MPTP block; isolated mitochondria counterscreen, fluorescence read-out; IC50, µM; 49% of 780 active; in the data active means IC50 below about 80 µM
Numbers without * were called inactive; / = no result given. An excerpt weighted towards active compounds, which were near 3.7% of everything screened.

SMILES	MPTP block	procasp7 counter	GRIN3A LBD mod	aDG glyco act	proCasp3 act	MPTP counter	others
O=C(O)Cn1cc(C(=O)c2ccccc2F)c2ccccc21	-1.1	-5.4	0.1	0.0	5.7	/
O=C1NC(=O)N(CCC2=CCCCC2)C(=O)/C1=C/c1cccs1	13.1	-21.6	1.2	-0.1	-27.6	/
C[C@]12CCC3C(CC[C@H]4C[C@H](O)CC[C@]34C)C1C[C@@H](CCCCl)[C@@H]2O (stereo partly specified)	2.2	-10.0	/	0.3	0.1	/
CCOP(=O)(OCC)C1(C(=O)O)CCCC1	1.1	3.8	1.2	0.0	2.2	/
O=[N+]([O-])c1ccc(N2CCCC(C(F)(F)F)C2)c2ccncc12 (stereo unspecified)	76.8*	-1.7	-0.7	0.6	-8.6	89.6*
CCC(C)OC(=O)c1c(N)n(Cc2cccs2)c2nc3ccccc3nc12 (stereo unspecified)	25.8	13.1	1.2	2.2	22.5*	/	procasp7 triplic=-19.0;procasp3 conf=-13.8
CCC(C)NC(=O)c1c(N)n(Cc2ccc3c(c2)OCO3)c2nc3ccccc3nc12 (stereo unspecified)	6.0	24.6	15.0*	3.8	69.8*	/	procasp7 triplic=-20.4;procasp3 conf=-15.6
CCCNc1oc(-c2cccc3ccccc23)nc1C#N	0.8	32.1*	-5.6	-0.1	33.0*	/	PC3 D3A act=-28.5;PC7 dual conf=-36.4
COc1ccc(C(c2nnnn2-c2c(C)cccc2C)N2CCC3(CC2)C(=O)NCN3c2ccccc2)cc1 (stereo unspecified)	-1.8	/	/	-0.1	/	/
CCCCCSc1cc(O)c(C(CNC)C(C)C)cc1OC (stereo unspecified)	15.3	-0.1	0.4	0.9	0.1	/
O=C(c1ccc2c(c1)N(Cc1ccc(F)cc1)CCS2)N1CCC2(CC1)OCCO2	2.5	8.3	-1.9	0.1	1.4	/
Cc1c(NS(=O)(=O)c2ccccc2)ccc([N+](=O)[O-])c1Cl	97.5*	/	2.2	0.1	/	89.9*
O=c1[nH]c2ccccc2n1C1CCN(Cc2ccc(-c3[nH]c4cc5ncnc5cc4nc3-c3ccccc3)cc2)CC1	-3.9	/	/	-0.6	/	/
CCCCn1c(NC(=O)c2ccc(Br)o2)c(C(=O)OCC)c2nc3ccccc3nc21	3.9	-27.1	-12.1	2.9	-17.5	/
CCOc1cccc(=NC2CCCCC2)c2c(C)n(C)c(C)c12	62.5*	-8.1	-2.2	-0.2	1.9	70.7*
CC(C)CCNC(=O)c1c(N)n(CC2CCCO2)c2nc3ccccc3nc12 (stereo unspecified)	3.5	19.9	1.6	1.4	24.7*	/	procasp7 triplic=-21.1;procasp3 conf=-11.1
CCCCCc1nc2c(c(=O)c3ccccc3n2C)c(=O)n1C1CCCCCC1	87.4*	-1.1	3.8	2.7	-10.5	-5.0
CCOc1cc(C2NCc3ccccc3-n3cccc32)ccc1O (stereo unspecified)	87.6*	1.8	-0.6	1.0	5.2	-7.6	MPTP swell DR=7.09*;MPTP counter DR=>80
CCCCCSc1cc(OC)c(CCN(C)C)cc1OC	83.8*	0.1	-0.4	1.6	2.0	-8.2	MPTP swell DR=6.33*;MPTP counter DR=>80
CN(C)c1ccc(-[n+]2c(-c3ccccc3)cc(-c3ccccc3)cc2-c2ccccc2)cc1	1.7	/	-6.5	-0.4	/	/
COCCCn1c(N)c(C(=O)OC(C)COC)c2nc3ccccc3nc21 (stereo unspecified)	-2.0	-3.0	0.0	0.0	-2.1	/
CCOc1ccccc1N=C1SCCCN1C	-1.1	4.9	2.0	-0.1	-0.1	/
Cc1ccc(-c2cc(-c3ccc(C)cc3)[n+](-c3ccccc3)c(-c3ccc(C)cc3)c2)cc1	94.9*	2.4	-12.6	1.9	-3.4	100.7*
Cc1ncc2n1-c1ccc(Cl)cc1C(c1ccccc1F)=NC2	-1.9	6.4	0.9	0.4	4.0	/
COc1ccc(-c2nc3ccc(C(=O)N4CCC5(CC4)OCCO5)cc3nc2-c2ccc(OC)cc2)cc1	-0.4	51.8*	-1.6	-0.1	29.8*	/	PC3 D3A act=-28.0;PC7 dual conf=-34.5
SMILES	MPTP block	procasp7 counter	GRIN3A LBD mod	aDG glyco act	proCasp3 act	MPTP counter	others
CCN1C(=O)C(=Cc2cc(C)n(C3CC3)c2C)C(=O)N(CC)C1=S	2.9	-12.5	-1.5	0.4	-7.9	/
CCN1C(=O)C(=Cc2ccc(C)s2)C(=O)N(CC)C1=S	72.6*	-22.7	3.0	0.5	-10.3	-6.4
O=[N+]([O-])c1cc([As](=O)(O)c2ccc(O)c([N+](=O)[O-])c2)ccc1O	0.0	-5.4	0.8	-0.1	0.0	/
COc1ccc(-n2c(C)nc3cc(C(=O)N4CCC5(CC4)OCCO5)ccc32)cc1	-0.8	1.4	-6.8	-0.3	-4.0	/
O=C(CF)NC(NC(=S)Nc1cccc([N+](=O)[O-])c1)C(Cl)(Cl)Cl (stereo unspecified)	79.0*	3.2	-1.2	0.2	-8.6	92.3*
O=[N+]([O-])c1ccc(N2CCCCC2)c2ncccc12	-3.9	-6.2	0.0	0.8	8.7	/
c1ccc(-c2cc(-c3ccccc3)[n+](-c3ccccc3)c(-c3ccccc3)c2)cc1	63.7*	-5.6	-1.3	0.3	5.3	88.9*
CCCCn1c(NS(=O)(=O)c2ccccc2)c(C(=O)OCC)c2nc3ccccc3nc21	59.4*	-10.0	-11.1	2.0	-13.2	49.9*
COc1ccccc1NC(=O)COC(=O)c1cn(C)c2ccccc12	0.3	-3.7	1.4	0.0	2.0	/
Cn1nc(-c2ccc(OCC(=O)N3CCN(Cc4ccccc4)CC3)cc2)c2ccccc2c1=O	72.0*	-2.9	1.0	3.3	3.8	43.0*
Cc1ccc(-c2cc(-c3ccccc3)cc(-c3ccccc3)[n+]2-c2ccccc2)cc1	11.3	-4.2	-3.9	0.5	-4.0	/
